INS-1E rescue: preserves ATP levels in cytokine-treated INS-1E cells; INS-1E cytokine-induced death, ATP luminescence, 48 h; normalised: neutral wells 0, positive control 100; protection from cytokine-induced ATP loss, % at 10 µM; 20,000 tested, 0.1% active;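 active means mean replicate protection from cytokine-induced ATP loss at least 50% and at least 75% of replicates each reaching 50%; inconclusive means meets only one of the two criteria, mean or replicate share; inactive means fails both the mean and replicate share criteria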
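Material: INS-1E rat cells; Quantity: 8000 cells/well; Buffer or medium: phenol-red-free RPMI with 5% fetal bovine serum; Probe or stimulus: cytokine cocktail of IFN-γ, TNF-α and IL-1β; Compound dosing: single test concentration per compound, delivered by pin transfer; Incubation: 48 h co-treatment, 10 min post-lysis read; Signal: CellTiter-Glo luminescence.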
A1 apoptosis 2: A1 inhibition read as caspase activation | caspase activation, % (no concentration beside the values) | MEF A1-2A-BIM cells, caspase-Glo luminescence, 3 h; percent of clofoctol response, DMSO zero | 24,000 tested, under 10 active; in the data active means caspase activation above about 5.9%; inconclusive means no clear call, values can overlap the other calls; inactive means below about 2.2%
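Test system – A1-2A-BIM-expressing MEF cells · Input – 2500 cells/well · Medium – RPMI-1640 growth medium with 10% FBS · Compound dosing – 50 nL pinned compound · Timing – 3 h compound exposure at 37 °C · Technique – Caspase-Glo luminescence (DEVD substrate) · Evaluation – Caspase-3/7 activity from luminescence increase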
T cruzi HTS: intracellular Trypanosoma cruzi inhibition. AID 651903. intracellular Trypanosoma cruzi in host cells, plate reader. 22,000 tested, 4.9% active. activity score (inhibition), % at 5.01 µM; in the data active means activity score above about 55%; inconclusive means no clear call, values can overlap the other calls;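 further: parasites and compound incubated about four days before reading; 0% = median of neutral control wells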
Numbers without * were called inactive; ? = inconclusive; · = not tested or not shown. Shown is part of a subset that was picked to be rich in hits.

SMILES | INS-1E rescue | A1 apoptosis 2 | T cruzi HTS
Cc1ccc(S(=O)(=O)Nc2ccc3c(c2)CC(=O)N([C@H](C)CO)C[C@H](C)[C@H](CN(C)C(=O)Nc2c(C)noc2C)O3)cc1 | 14 | 0 | -39
C[C@H](CO)N1C[C@H](C)[C@H](CN(C)C(=O)Nc2ccc(F)cc2)Oc2c(NC(=O)c3nc4ccccc4s3)cccc2C1=O | -11 | · | 20
C[C@H](CO)N1C[C@H](C)[C@H](CN(C)S(C)(=O)=O)Oc2ncc(C#Cc3ccc(F)cc3)cc2C1=O | · | · | 10
Cc1noc(C)c1S(=O)(=O)Nc1ccc2c(c1)C(=O)N([C@H](C)CO)C[C@@H](C)[C@H](CN(C)C(=O)Nc1ccc(C(F)(F)F)cc1)OCCCC[C@@H](C)O2 | · | -1 | ·
C[C@@H]1CN([C@H](C)CO)C(=O)c2cccc(NC(=O)c3cnccn3)c2O[C@@H]1CN(C)S(=O)(=O)c1cccs1 | -4 | · | 6
C[C@H](CO)N1C[C@H](C)[C@H](CN(C)Cc2ccccc2)Oc2ccc(NC(=O)CCN3CCOCC3)cc2CC1=O | 4 | · | -17
COc1ccc(NC(=O)N(C)C[C@@H]2Oc3ccc(N(C)C)cc3C(=O)N([C@@H](C)CO)C[C@H]2C)cc1 | 1 | 0 | 9
COc1ccc(S(=O)(=O)Nc2cccc3c2O[C@@H](CN(C)S(=O)(=O)c2ccc(OC)cc2)[C@@H](C)CN([C@H](C)CO)C3=O)cc1 | -3 | 0 | 4
O=C(CCCCCCC(=O)N/N=C/c1ccc(-n2ccnc2)cc1)NO | · | -1 | ·
C[C@@H]1CN([C@H](C)CO)C(=O)c2cccc(NC(=O)Nc3cccc4ccccc34)c2O[C@@H]1CN(C)Cc1ccc2c(c1)OCO2 | -17 | -1 | -13
C[C@H](CO)N1C[C@H](C)[C@H](CN(C)CC2CC2)Oc2ccc(NC(=O)Nc3cccc4ccccc34)cc2CC1=O | · | 1 | ·
C[C@H](CO)N1C[C@H](C)[C@@H](CN(C)C(=O)Nc2ccc(C(F)(F)F)cc2)Oc2ccc(NC(=O)Nc3ccc(C(F)(F)F)cc3)cc2CC1=O | · | -1 | ·
COc1ccc(S(=O)(=O)Nc2ccc3c(c2)CC(=O)N([C@H](C)CO)C[C@@H](C)[C@@H](CN(C)Cc2ccc(C(F)(F)F)cc2)O3)cc1 | -46 | 0 | 65*
C[C@H](CO)N1C[C@H](C)[C@H](CN(C)Cc2ccc(Cl)c(Cl)c2)Oc2c(NC(=O)c3ccncc3)cccc2C1=O | -8 | 1 | 56*
C[C@H]1CN([C@@H](C)CO)C(=O)Cc2cc(NC(=O)Cc3ccccc3)ccc2O[C@H]1CN(C)Cc1ccc(-c2ccccc2)cc1 | -15 | 1 | 47
C[C@H]1CN([C@@H](C)CO)C(=O)Cc2cc(NS(=O)(=O)c3cccs3)ccc2O[C@H]1CN(C)S(=O)(=O)c1ccc(Cl)cc1 | -1 | 0 | 16
C[C@@H]1CN([C@H](C)CO)C(=O)Cc2cc(NC(=O)Cc3cn(C)c4ccccc34)ccc2O[C@@H]1CN(C)CC1CCCCC1 | 1 | 0 | 21
C[C@@H]1CN([C@@H](C)CO)C(=O)c2cccc(NC(=O)Nc3ccc4c(c3)OCO4)c2O[C@H]1CN(C)Cc1ccc(Oc2ccccc2)cc1 | -49 | -1 | 70*
O=C(CCCCCC(=O)N/N=C/c1cc(Cl)cc(Cl)c1O)NO | · | 1 | ·
Cc1noc(C)c1S(=O)(=O)N(C)C[C@@H]1Oc2ccc(NC(=O)Cc3ccccc3)cc2CC(=O)N([C@@H](C)CO)C[C@@H]1C | 5 | -2 | 8
CC(C)NC(=O)N(C)C[C@@H]1OCCCC[C@@H](C)Oc2ccc(NS(C)(=O)=O)cc2C(=O)N([C@H](C)CO)C[C@H]1C | · | -1 | ·
C[C@H]1CN([C@@H](C)CO)C(=O)c2cc(NC(=O)C3CC3)ccc2O[C@@H]1CN(C)S(=O)(=O)c1cccs1 | 3 | 0 | -18
C[C@@H]1CN([C@H](C)CO)C(=O)c2cccc(NC(=O)Nc3ccc4c(c3)OCO4)c2O[C@@H]1CN(C)Cc1ccc(Oc2ccccc2)cc1 | -9 | · | 4
C[C@H](CO)N1C[C@H](C)[C@H](CN(C)S(=O)(=O)c2ccccc2)Oc2ccc(NS(=O)(=O)c3ccc(F)cc3)cc2C1=O | -5 | -1 | 58*
C[C@@H]1CN([C@H](C)CO)C(=O)c2cccc(NC(=O)c3ccncc3)c2O[C@@H]1CN(C)Cc1ccc(C(F)(F)F)cc1 | -5 | 0 | -1
SMILES | INS-1E rescue | A1 apoptosis 2 | T cruzi HTS
Cc1noc(C)c1S(=O)(=O)Nc1ccc2c(c1)C(=O)N([C@H](C)CO)C[C@H](C)[C@H](CN(C)Cc1ccc(C(=O)Nc3ccccc3N)cc1)O2 | 13 | · | 79*
COc1ccc(NC(=O)Nc2ccc3c(c2)C(=O)N([C@H](C)CO)C[C@H](C)[C@H](CN(C)Cc2ccc(C(F)(F)F)cc2)OCCCC[C@@H](C)O3)cc1 | -4 | · | 71*
C[C@H]1CN([C@@H](C)CO)C(=O)Cc2cc(NC(=O)Nc3cccc4ccccc34)ccc2O[C@H]1CN(C)Cc1ccccc1 | -19 | 0 | 69*
C[C@@H]1CCCCO[C@H](CN(C)S(=O)(=O)c2ccc(F)cc2)[C@@H](C)CN([C@H](C)CO)C(=O)c2cc(NC(=O)Nc3ccc(F)cc3)ccc2O1 | -7 | 0 | 14
Cc1ccc(S(=O)(=O)N(C)C[C@H]2Oc3c(NC(=O)c4ccc(-c5nccs5)cc4)cccc3C(=O)N([C@@H](C)CO)C[C@H]2C)cc1 | 0 | · | 26
C[C@H](CO)N1C[C@H](C)[C@H](CN(C)Cc2ccc(Cl)c(Cl)c2)Oc2c(NC(=O)Nc3ccc4c(c3)OCO4)cccc2C1=O | -23 | · | 82*
Cc1ccccc1CN(C)C[C@H]1OCc2cn(nn2)CCCC(=O)N([C@H](C)CO)C[C@H]1C | 3 | 0 | -13
CC(C)NC(=O)Nc1ccc2c(c1)C(=O)N([C@@H](C)CO)C[C@H](C)[C@@H](CN(C)Cc1ccncc1)OCCCC[C@H](C)O2 | · | 0 | ·
Cc1cccc(CN(C)C[C@@H]2Oc3ncc(-c4cc5ccccc5o4)cc3C(=O)N([C@H](C)CO)C[C@@H]2C)c1 | · | 0 | 70*
C[C@H]1CN([C@@H](C)CO)C(=O)Cc2cc(NC(=O)Nc3ccc(C(F)(F)F)cc3)ccc2O[C@@H]1CN(C)Cc1ccc(C(F)(F)F)cc1 | -81 | 0 | 69*
COc1ccc(NC(=O)N(C)C[C@@H]2Oc3ccc(NC(=O)CCN4CCOCC4)cc3C(=O)N([C@H](C)CO)C[C@H]2C)cc1 | 7 | 1 | -12
COc1ccc(CN(C)C[C@@H]2Oc3c(NC(=O)Nc4ccc(C(F)(F)F)cc4)cccc3C(=O)N([C@H](C)CO)C[C@@H]2C)cc1 | -36 | -2 | 81*
C[C@@H]1CCCCO[C@H](CN(C)C(=O)NC2CCCCC2)[C@H](C)CN([C@@H](C)CO)C(=O)c2cc(NS(=O)(=O)c3ccccc3)ccc2O1 | · | -1 | ·
Cc1noc(C)c1NC(=O)Nc1ccc2c(c1)C(=O)N([C@H](C)CO)C[C@@H](C)[C@H](CN(C)Cc1ccc(Cl)c(Cl)c1)O2 | -7 | · | 6
C[C@@H]1CCCCO[C@@H](CN(C)S(=O)(=O)c2cn(C)cn2)[C@H](C)CN([C@H](C)CO)C(=O)c2cc(NC(=O)Nc3ccc(C(F)(F)F)cc3)ccc2O1 | · | -1 | ·
C[C@@H]1CCCCO[C@H](CN(C)C(=O)Nc2ccc(C(F)(F)F)cc2)[C@@H](C)CN([C@H](C)CO)C(=O)c2cc(NC(=O)C3CCCCC3)ccc2O1 | -28 | · | 72*
COc1ccc(NC(=O)Nc2ccc3c(c2)CC(=O)N([C@H](C)CO)C[C@H](C)[C@H](CN(C)Cc2ccc(Oc4ccccc4)cc2)O3)cc1 | -37 | 0 | 32
C[C@H](CO)N1C[C@H](C)[C@H](CN(C)Cc2ccc(Oc3ccccc3)cc2)Oc2c(NC(=O)Nc3ccc4c(c3)OCO4)cccc2C1=O | -46 | -1 | 78*
Cc1noc(C)c1S(=O)(=O)Nc1ccc2c(c1)C(=O)N([C@H](C)CO)C[C@H](C)[C@@H](CN(C)C(=O)Nc1ccc(C(F)(F)F)cc1)OCCCC[C@@H](C)O2 | 2 | · | 58*

Bioassay records as filed in PubChem.
